OXTR potentiate: human OXTR potentiation; CHO-OTR cells, Fluo-8 calcium fluorescence, potentiator mode; 0% = oxytocin EC15, 100% = EC100; hit rate 0.061% among 320,000; P30559; activation, % at 3 µM; AID 2445;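 active means activation above that plate's cutoff, the mean activation of tested compounds plus 3 SD, cut at about 6.6% in these data, passing the limit was not always enough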
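Measured by – Fluo-8 calcium dye fluorescence · Test system – human OTR in CHO cells · Dosing – one concentration, 3.0 µM compound · Controls – EC15 oxytocin alone as 0%, 75 nM oxytocin as 100% · Evaluation – normalized max/min fluorescence ratio, % activation · Timing – 6 min pre-incubation, 100 s read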
M4 ag: CHRM4 agonism in calcium assay. AID 624127. activation, % at 3 µM. hit rate 0.14% among 360,000. P08173. CHO-K1 hM4/Gqi5, Fluo-8 calcium fluorescence; vehicle 0%, full acetylcholine response 100%;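 active means activation above the run mean over all test wells plus 3 SD, cut at about 32% in these data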;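 further: peak over basal fluorescence ratio per well then scaled between controls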
Target sequence (P08173 whole entry, looked up): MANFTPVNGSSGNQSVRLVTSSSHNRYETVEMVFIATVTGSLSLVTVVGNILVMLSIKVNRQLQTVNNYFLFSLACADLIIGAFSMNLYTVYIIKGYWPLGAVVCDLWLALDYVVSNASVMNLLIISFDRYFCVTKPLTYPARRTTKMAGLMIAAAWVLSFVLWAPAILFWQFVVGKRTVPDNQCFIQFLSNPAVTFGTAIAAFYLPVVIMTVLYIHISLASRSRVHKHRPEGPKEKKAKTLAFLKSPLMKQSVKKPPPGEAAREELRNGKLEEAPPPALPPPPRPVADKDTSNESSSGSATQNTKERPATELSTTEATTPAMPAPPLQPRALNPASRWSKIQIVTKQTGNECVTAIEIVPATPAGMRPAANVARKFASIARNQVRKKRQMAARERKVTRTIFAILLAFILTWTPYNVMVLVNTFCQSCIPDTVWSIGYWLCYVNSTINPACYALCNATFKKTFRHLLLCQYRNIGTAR
CHRM4 PAM: positive allosteric modulators of human muscarinic M4 receptor | hit rate 0.4% among 360,000 | CHO-K1 hM4/Gqi5, Fluo-8 calcium fluorescence, ACh EC20; 0% = ACh EC20, 100% = maximal ACh | activation, % at 3 µM | P08173;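 active means activation above its plate's cutoff, the mean activation of sample wells plus 3 SD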
V1aR counter: counter-screen for oxytocin receptor agonists: human V1a receptor agonists; P37288; activation, % at 3 µM; hit rate 0.25% among 320,000; CHO-V1R cells, Fluo-8 calcium fluorescence, agonist mode; 0% DMSO, 100% 3 nM vasopressin;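 active means activation above the mean activation of all tested compounds plus 3 SD, per screening run, cut at about 20% in these data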;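 further: signal is peak over basal fluorescence ratio across a 100 second FLIPR read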
CHRM4 antagonist: antagonists of human muscarinic M4 receptor (CHRM4); CHO-hM4 cells, ACh EC80, Fluo-8 calcium fluorescence; inhibition, % at 3 µM; hit rate 0.73% among 360,000;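 active means inhibition above its plate's cutoff, the mean inhibition of sample wells plus 3 SD, cut at about 27% in these data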
OXTR ag: human OXTR agonism | CHO-OTR cells, Fluo-8 calcium fluorescence; normalized: DMSO 0%, oxytocin 100% | activation, % at 3 µM | hit rate 0.32% among 320,000 | AID 2435;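 active means activation above the mean of all tested compounds plus 3 SD, cutoff set per screening run, cut at about 20% in these data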;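 further: peak over basal fluorescence ratio from a 100 s FLIPR kinetic read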
Each line names hits and unclear results; the compound was inactive in the other large screens. Compounds with a hit are over-represented: about 1.5% of the library has one in this group of screens.

C[N+](C)(C)CC/C=C1/c2ccccc2CSc2ccccc21	CHRM4 antagonist 96
CCOC1=C2CN(S(=O)(=O)c3ccc(C)cc3)C(c3cccc(Cl)c3)CC2NC(c2ccccc2)C1 (stereo unspecified)	none (no result: OXTR potentiate, V1aR counter, OXTR ag)
Cc1onc(-c2c(Cl)cccc2Cl)c1C(=O)N1CCc2ccccc21	CHRM4 antagonist 37.9
Fc1ccc2[nH]c3c(N4CCN(c5ccccc5)CC4)ncnc3c2c1	CHRM4 antagonist 38
CCOC(=O)c1cnc2c(C)cccc2c1NCCCN1CCOCC1	CHRM4 PAM 20.2
Cc1ccc(C)c(S(=O)(=O)NCc2ccc(C(=O)N3CCN(C)CC3)cc2)c1	CHRM4 PAM 20.4
COc1ccc(CNC(=O)CNC(C)c2ccc(F)cc2)cc1 (stereo unspecified)	CHRM4 antagonist 53.2
Oc1ccc(-c2n[nH]c(C(F)(F)F)c2-c2ccccc2)c(O)c1	CHRM4 antagonist 46.8
CC1CCC2(CC1)NC(=O)c1ccccc1O2 (stereo unspecified)	none
COc1cc(C)ccc1S(=O)(=O)N1CCN(C23CC4CC(CC(C4)C2)C3)CC1	CHRM4 antagonist 89
COc1ccc(C2=Nc3ccccc3N(C(=O)c3cccnc3)C2C(=O)NC(C)(C)C)cc1 (stereo unspecified)	none (no result: OXTR potentiate, V1aR counter, OXTR ag)
CC1CCC(C(C)C)C(OCC(O)C[N+]2(C)CCCCC2)C1 (stereo unspecified)	none
CCn1c(NC(=O)C(C)C)c(-c2cccs2)c(=O)c2ccccc21	none
CCC(C)(NC(=O)c1ccccc1)C(=O)O (stereo unspecified)	CHRM4 PAM 31.5
CCC(=O)C1CCCN(C(=O)CCc2nnc(C3(c4ccc(Cl)cc4)CCC3)o2)C1 (stereo unspecified)	CHRM4 PAM 21
O=C1C(Cl)=C(Nc2ccc(O)cc2)C(=O)c2ccccc21	CHRM4 antagonist 63.6
CCOC(=O)c1oc2ccc(Cl)cc2c1NC(C)=O	CHRM4 PAM 19.5
NCCC(=O)N1c2ccccc2Sc2ccc(Cl)cc21	CHRM4 antagonist 38
COc1cc(NC(=O)c2c(F)c(F)c(F)c(F)c2F)c(OC)cc1Cl	CHRM4 antagonist 35.8
Cc1cc2cc(CNC(=O)c3ccc(S(=O)(=O)N4CCCC4)cc3)ccc2n1C	CHRM4 antagonist 35
Cc1cc(-c2cc(-c3ccccc3)on2)nc(NCC2CC2)n1	CHRM4 PAM 28.6
O=C1N[C@H]2CC=C[C@H]2Nc2ccccc21	none (no result: OXTR potentiate, V1aR counter, OXTR ag)
c1ccc(-c2ccc(OCCCNC3CCCC3)cc2)cc1	CHRM4 antagonist 39
CCN(CC)CCOC(=O)C(c1ccccc1)c1ccccc1	CHRM4 antagonist 53.8
CCC(C)(C)n1nnnc1C(c1ccc(Cl)cc1)N1CCN(C)CC1 (stereo unspecified)	CHRM4 PAM 20.5
CCCCCCCCN1N=N[C@H]2[C@H]1[C@@H]1C[C@H]2N(C(=O)OC(C)(C)C)O1	CHRM4 antagonist 30.8 (no result: OXTR potentiate, V1aR counter, OXTR ag)
Fc1ccc(C2=CC(c3ccco3)n3ncnc3N2)cc1 (stereo unspecified)	none
COc1ccc(-c2noc(CCC(=O)NCC3CCCO3)n2)cc1OC (stereo unspecified)	CHRM4 antagonist 27
Cc1cc(O)ccc1C1(c2ccc(O)cc2C)OC(=O)c2ccccc21	none
COc1cc(/C=C/C(=O)c2ccc3c(c2)OCO3)cc(Cl)c1O	M4 ag 125, V1aR counter 98, CHRM4 antagonist 32, OXTR ag 70
CCCCNC(=O)CNC(=S)N(CCCN1CCOCC1)Cc1cccs1	none
CS(=O)(=O)c1cc([N+](=O)[O-])c(Sc2nc3ccccc3[nH]2)c([N+](=O)[O-])c1	CHRM4 antagonist 38
O=C(NCCOc1ccccc1)c1ccccc1Cl	none
Cc1cc2cc(CNC(=O)c3ccc(S(=O)(=O)N4CCCCC4)cc3)ccc2n1C	none
CN(CCc1ccccn1)C(=O)CCNC(=O)Cn1cnc2ccccc2c1=O	CHRM4 PAM 19
Cc1ccccc1C(=O)N1CCC(C(=O)OCc2ccccc2Cl)CC1	none
COc1ccc(CN(CCNC(=O)CCCCC(=O)NCCN(Cc2ccc(OC)cc2)C(C)C)C(C)C)cc1	CHRM4 antagonist 82.3
N#CCCN(Cc1ccccc1)C(=S)Nc1ccccc1	CHRM4 PAM 21
O=C(CN1C(=O)NC2(CCc3ccccc32)C1=O)NCc1ccc(Cl)cc1 (stereo unspecified)	CHRM4 PAM 24
CC(=O)c1cccc(OCC(=O)Nc2ccccc2N2CCOCC2)c1	none
COc1ccc(C(O)c2nc(-c3ccc(N(C)C)cc3)cs2)cc1 (stereo unspecified)	M4 ag 38 (no result: OXTR potentiate, V1aR counter, OXTR ag)
CC(=O)OC[C@]12CC[C@H]3[C@@](C)(CC[C@H]4C(C)(C)CCC[C@]34C)[C@@H]1C[C@H](C1=CC(=O)O[C@H]1OC(C)=O)O2	none (no result: M4 ag, CHRM4 PAM, CHRM4 antagonist)
O=C(C[n+]1ccccc1)N1c2ccccc2Sc2ccccc21	CHRM4 antagonist 98.5
CCCCCCC[N+](CC)(CC)CCCCc1ccc(Cl)cc1	CHRM4 antagonist 38
CC(NC(=O)CN1CCCC1)C12CC3CC(CC(C3)C1)C2 (stereo unspecified)	none
COc1ccc(NC(=O)/C(C#N)=C/c2ccc(Br)o2)cc1	none
Cc1cccc(C)c1NC(=O)c1cccc2c1C(=O)N(C1CCCCC1)C2	none
CCCCN1C(N)=NC[C@@H]1Cc1ccc(O)cc1	none
COC(=O)c1ccc(NC(=O)CNC(=O)c2sc3ccccc3c2Cl)cc1	CHRM4 PAM 22
CC(C)c1ccccc1OCCCCCN1CCOCC1	CHRM4 antagonist 32.2
Cc1c2cnn(CC(=O)NCCCN3CCCCC3)c(=O)c2c(C)n1Cc1ccccc1	none
CCOC(=O)Cc1csc(NC(=O)C(C)c2ccc([N+](=O)[O-])cc2)n1 (stereo unspecified)	V1aR counter 26, OXTR ag 27
NC(=O)C1CCCN(C(=O)CCc2nnc(C3(c4ccc(Cl)cc4)CCC3)o2)C1 (stereo unspecified)	none
CCC1CCCCN1CCCNC(=O)CSc1nc2nc(C)c(Cc3ccccc3Cl)c(C)n2n1 (stereo unspecified)	CHRM4 antagonist 31.4
CSCC[C@H](NC(=O)c1cccc(S(=O)(=O)N2CCCCC2)c1)c1nc2ccccc2[nH]1	none
NCc1ccccc1CS(=O)(=O)N1CCOCC1	none
CCN(CC)CCN1C(=O)c2ccccc2NC1c1ccccc1F (stereo unspecified)	CHRM4 antagonist 29
O=C(CC1SCCNC1=O)Nc1cccc(C(F)(F)F)c1 (stereo unspecified)	CHRM4 PAM 32.4
C/C(=N\NC(=O)c1nnn(-c2nonc2N)c1CSc1ccccc1)c1ccc2c(c1)OCO2	none

Source: PubChem (The Scripps Research Institute Molecular Screening Center)
